Published values collected from several papers.
Target: Mitogen-activated protein kinase 7 (MAPK7, Homo sapiens, UniProt Q13164)

Compound	effect on	mode	method	concentration	endpoint	result
CC(C)(C)c1nc2c(s1)c1nc(N)ncc1c1ccc(NS(=O)(=O)c3c(F)cccc3F)c(F)c12	enzyme activity	inhibitor	radiometric	1 µM	remaining activity	80%
Cc1nccc(COC(=O)N2C[C@@H]3[C@@H](CNC(=O)c4ccc5[nH]nnc5c4)[C@@H]3C2)n1	cell-free assay		competition with immobilised ligand	1 µM	remaining binding	98%
CC/C(=N\NC(=O)NCc1cccc(O)c1)c1ccc(O)c(C)c1O	enzyme activity	inhibitor		0.1 µM	inhibition	-1.7%
Cc1ccc(C(=O)Nc2ccc(CN3CCN(C)CC3)c(C(F)(F)F)c2)cc1C#Cc1cnc2cccnn12	enzyme activity	inhibitor		23.5 nM	remaining activity	98%
COc1cc(Nc2cnc(C#N)c(O[C@H](C)CN(C)C)n2)ncc1-c1cnn(C)c1	enzyme activity	inhibitor	radiometric	1 µM	remaining activity	86%
O=C(Nc1cnn(-c2csc(C(=O)NC3COC3)c2)c1)Nc1c(F)cccc1Cl	enzyme activity	inhibitor		5 µM	remaining activity	75.9%
CCCCNc1ncc2c(-c3ccc(F)cc3)nn(C[C@H]3CC[C@H](N)CC3)c2n1	target engagement in cells	inhibitor	chemoproteomics	20 mM	inhibition	11%
Cc1nc(N2CC[C@@H](O)C2)ncc1-c1cc(C(F)(F)F)cc2[nH]ncc12	binding		competition with immobilised ligand	1 µM	remaining binding	83%
COc1cccc2c(NCc3ccccc3)nc(-n3c(N)nc4ccccc43)nc12	target engagement in cells	inhibitor	chemoproteomics	20 mM	inhibition	-14.3%
COc1ccc2c(c1)O[C@@H](c1ccc(OC)c(OC)c1)C[C@H]2NC(=O)C1(c2ccc3c(c2)OC(F)(F)O3)CC1	cell-free assay		competition with immobilised ligand	1 µM	remaining binding	100%
CC(C)(O)[C@H]1CC[C@H](Nc2ccc3ncc(-c4cccc(C(F)(F)F)c4)n3n2)CC1	enzyme activity	inhibitor		1 µM	remaining activity	98.9%
Cn1cc(Cl)c2c(Oc3c(F)cc(Nc4cc(Cl)nc(N)n4)cc3F)ccnc21	cell-free assay		competition with immobilised ligand	0.1 µM	remaining binding	100%
FC(F)(F)Oc1cccc(-c2cnc3ccc(-c4ccncc4)nn23)c1	enzyme activity	inhibitor	radiometric	5 µM	activity vs control	56%
